Active and inactive are the calls of the source. No cut-off for these calls is given here.

The test system of assay [1] is L-lactate dehydrogenase, skeletal muscle M4 (Oryctolagus cuniculus). The experiment in a line: Ability to inhibit skeletal muscle LDH (LDH-M4); Inactive. To be noted: Muscle tissue.
Assay [2] concerns the target T1, Malate dehydrogenase, cytoplasmic (Sus scrofa) (UniProt P11708).
T1 sequence (whole entry): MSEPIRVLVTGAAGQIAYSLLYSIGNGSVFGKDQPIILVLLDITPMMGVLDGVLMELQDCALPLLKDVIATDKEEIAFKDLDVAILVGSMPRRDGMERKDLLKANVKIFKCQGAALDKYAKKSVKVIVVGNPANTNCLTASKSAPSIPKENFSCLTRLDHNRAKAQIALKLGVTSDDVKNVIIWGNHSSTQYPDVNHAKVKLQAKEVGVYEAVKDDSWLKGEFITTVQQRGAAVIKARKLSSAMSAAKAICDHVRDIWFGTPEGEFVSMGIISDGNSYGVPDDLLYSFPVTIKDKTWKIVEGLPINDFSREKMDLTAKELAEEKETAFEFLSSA
The experiment in a line: Ability to inhibit cytoplasmic malate dehydrogenase; Inactive. In a few lines: (§1)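 Pig heart enzyme (cytoplasmic or mitochondrial form), diluted in 0.05 M Tris pH 7.4 with 1% BSA to give 0.022–0.027 OD/min at 340 nm. Cuvette holds 0.05 M Tris pH 8.4, L-malate, NAD+ and Me2SO ± inhibitor. Equilibrated at 25 °C, then started with enzyme. Five inhibitor concentrations in triplicate; I50 from least-squares dose-response line.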

Assay [3] concerns the target T2, Malate dehydrogenase, mitochondrial (Sus scrofa) (UniProt P00346).
T2 sequence (whole entry): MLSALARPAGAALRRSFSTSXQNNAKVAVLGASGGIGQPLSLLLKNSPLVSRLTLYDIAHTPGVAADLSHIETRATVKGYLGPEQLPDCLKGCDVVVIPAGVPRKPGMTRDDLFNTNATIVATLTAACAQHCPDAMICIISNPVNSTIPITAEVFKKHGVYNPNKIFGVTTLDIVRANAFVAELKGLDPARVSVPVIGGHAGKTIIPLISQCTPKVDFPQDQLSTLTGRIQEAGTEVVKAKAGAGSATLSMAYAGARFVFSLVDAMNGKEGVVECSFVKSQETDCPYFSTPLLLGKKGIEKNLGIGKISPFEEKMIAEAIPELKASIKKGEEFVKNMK
As to the kind of experiment: Ability to inhibit mitochondrial malate dehydrogenase; Inactive. In a few lines:
as §1

For the compound `O=C(O)c1cnc2cc(OCCc3ccccc3)ccc2c1O`, in assay [1], the pI50 result was “inactive”.

Regarding `O=C(O)c1cnc2cc(OCCOc3ccc(F)cc3)ccc2c1O`, the pI50 result in assay [1] and in assay [2] was “inactive” in each case. In the case of `O=C(O)c1cnc2cc(OCCc3ccc(F)cc3)ccc2c1O`, the pI50 entry in assay [1] and in assay [2] was “inactive” throughout. With `O=C(O)c1cnc2cc(OCc3c(Cl)c(Cl)c(Cl)c(Cl)c3Cl)ccc2c1O`, the pI50 result in assay [1] and in assay [2] was “inactive” throughout. On to `O=C(O)c1cnc2cc(OCc3ccc4ccccc4c3)ccc2c1O`, for which the pI50 entry in assay [1] and in assay [2] was “inactive” each time. As to `O=C(O)c1cnc2cc(OCCOc3ccc(Oc4ccccc4)cc3)ccc2c1O`, the pI50 entry in assay [1] is “inactive”. Turning to `O=C(O)c1cnc2cc(OCc3ccc(F)cc3)ccc2c1O`, the pI50 result in assay [1] and in assay [2] was “inactive” throughout.

Turning to `COc1ccc2c(O)c(C(=O)O)cnc2c1`, the pI50 entry in assay [3], in assay [1] and in assay [2] was “inactive” in each case. Consider `O=C(O)c1cnc2cc(OCCc3ccc(Oc4ccccc4)cc3)ccc2c1O`, for which the pI50 entry in assay [1] is “inactive”. `NC(=O)c1ccc2c(O)c(C(=O)O)cnc2c1`: in assay [1], the pI50 entry is “inactive”.

As for `O=C(O)c1cnc2cc(OCCOc3ccccc3)ccc2c1O`, the pI50 result in assay [1] and in assay [2] was “inactive” in each case. Take `O=C(O)c1cnc2cc(OCCOc3ccc(Br)cc3)ccc2c1O`: the pI50 entry in assay [1] and in assay [2] was “inactive” throughout. With `O=C(O)c1cnc2ccccc2c1O`, the pI50 entry in assay [3], in assay [1] and in assay [2] was “inactive” each time.

Take `O=C(O)c1cnc2cc(OCc3ccc(Br)cc3)ccc2c1O`: the pI50 result in assay [1] and in assay [2] was “inactive” in each case.

As to `O=C(O)c1cnc2cc(OCc3ccc(Cl)c(Cl)c3)ccc2c1O`, the pI50 entry in assay [1] and in assay [2] was “inactive” each time. Take `O=C(O)c1cnc2cc(OCCc3ccc4ccccc4c3)ccc2c1O`: the pI50 result in assay [1] is “inactive”.

Regarding `O=C(O)c1cnc2cc(F)ccc2c1O`, in assay [1], the pI50 entry is “inactive”. Take `O=C(O)c1cnc2cc(OCc3ccccc3)ccc2c1O`: the pI50 result in assay [1] and in assay [2] was “inactive” each time. On to `O=C(O)c1cnc2cc(OCCOc3ccc4ccccc4c3)ccc2c1O`, for which the pI50 result in assay [1] and in assay [2] was “inactive” in each case. With `O=C(O)c1cnc2cc(OCc3cccc4ccccc34)ccc2c1O`, the pI50 entry in assay [1] and in assay [2] was “inactive” each time.
